Assay results: ChEMBL document CHEMBL1781935, “Amberlite-IRA-402 (OH) ion exchange resin mediated synthesis of indolizines, pyrrolo [1,2-a] quinolines and isoquinolines: antibacterial and antifungal evaluation of the products” (2011)
Values after ≈ are worked out from the molar mass of the structure shown. Active and inactive are the calls of the source. The rule behind the calls is not given here.

How the values were obtained:
[1] = test system: Aspergillus niger; test: Antifungal activity against Aspergillus niger after 96 hrs by dry weight calculation; type: functional, organism-based
In short: (§1)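 Fungicidal testing with double-fold drug dilutions in Sabouraud dextrose broth. Tubes inoculated with 1 ml spore suspension (2 × 10^5 spores/ml) and shaken at 200 rpm at 28 °C for 96 h. Drug was added at mid-logarithmic growth. Growth was measured as sample dry weight after drying at 60 °C.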

[2] = test system: Candida albicans; test: Antifungal activity against Candida albicans after 96 hrs by dry weight calculation; type: functional, organism-based; in short: as §1
[3] = test system: Escherichia coli; test: Antibacterial activity against Escherichia coli ATCC 25938 at 1 to 1000 ug/ml after overnight incubation by disc diffusion method; type: functional
In short: (§2)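 Disc diffusion on Mueller-Hinton agar. Plates seeded with 0.1 ml bacterial suspension (2 × 10^6 cfu/ml). Sterile 6 mm paper discs were impregnated with compound solutions at 1–1000 µg/ml and incubated at 37 °C overnight. Read-out was the diameter of the clear inhibition zone. Stocks were 1 mg/ml in 4% Tween 80 or 4% propylene glycol.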

[4] = test system: Klebsiella pneumoniae; test: Antibacterial activity against Klebsiella pneumoniae isolate J/1/4 at 1 to 1000 ug/ml after overnight incubation by disc diffusion method; type: functional; in short: as §2
[5] = test system: Staphylococcus aureus; test: Antibacterial activity against Staphylococcus aureus ATCC 25923 at 1 to 1000 ug/ml after overnight incubation by disc diffusion method; type: functional; in short: as §2
[6] = test system: Pseudomonas aeruginosa; test: Antibacterial activity against Pseudomonas aeruginosa ATCC 27853 at 1 to 1000 ug/ml after overnight incubation by disc diffusion method; type: functional; in short: as §2
[7] = test system: Vibrio cholerae; test: Antibacterial activity against Vibrio cholerae isolate 7201 at 1 to 1000 ug/ml after overnight incubation by disc diffusion method; type: functional
[8] = test system: Vibrio cholerae; test: Antibacterial activity against Vibrio cholerae isolate 720 at 1 to 1000 ug/ml after overnight incubation by disc diffusion method; type: functional
[9] = test system: Bacillus subtilis; test: Antibacterial activity against Bacillus subtilis UC564 at 1 to 1000 ug/ml after overnight incubation by disc diffusion method; type: functional; in short: as §2
[10] = test system: Shigella dysenteriae; test: Antibacterial activity against Shigella dysenteriae isolate 3 at 1 to 1000 ug/ml after overnight incubation by disc diffusion method; type: functional
[11] = test system: Enterococcus faecalis; test: Antibacterial activity against Enterococcus faecalis isolate 29212 at 1 to 1000 ug/ml after overnight incubation by disc diffusion method; type: functional; in short: as §2
[12] = test system: Shigella flexneri; test: Antibacterial activity against Shigella flexneri DN13 at 1 to 1000 ug/ml after overnight incubation by disc diffusion method; type: functional; in short: as §2
[13] = test system: Salmonella typhi; test: Antibacterial activity against Salmonella typhi DIRW at 1 to 1000 ug/ml after overnight incubation by disc diffusion method; type: functional; conditions: Salmonella enterica subsp. enterica serovar Typhi
[14] = test system: Vibrio parahaemolyticus; test: Antibacterial activity against Vibrio parahaemolyticus isolate 72016 at 1 to 1000 ug/ml after overnight incubation by disc diffusion method; type: functional; in short: as §2
[15] = test system: Micrococcus luteus; test: Antibacterial activity against Micrococcus luteus AGD1 at 1 to 1000 ug/ml after overnight incubation by disc diffusion method; type: functional; in short: as §2
[16] = test system: Salmonella typhimurium; test: Antibacterial activity against Salmonella Typhimurium isolate 11 at 1 to 1000 ug/ml after overnight incubation by disc diffusion method; type: functional, organism-based; conditions: Salmonella enterica subsp. enterica serovar Typhimurium; in short: as §2
[17] = test system: Aspergillus niger; test: Antifungal activity against Aspergillus niger at 1 to 1500 ug/ml after 96 hrs by disc diffusion method; type: functional
In short: (§3)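 Disc diffusion on Sabouraud dextrose agar. Plates seeded with 0.1 ml fungal spore suspension (2 × 10^5 spores/ml). Sterile 6 mm discs were impregnated with compound solutions at 1–1500 µg/ml and incubated at 28 °C for 96 h. Read-out was the clear inhibition zone. Strains were clinical isolates.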

[18] = test system: Candida albicans; test: Antifungal activity against Candida albicans at 1 to 1500 ug/ml after 96 hrs by disc diffusion method; type: functional; in short: as §3
[19] = test system: Candida tropicalis; test: Antifungal activity against Candida tropicalis at 1 to 1500 ug/ml after 96 hrs by disc diffusion method; type: functional; in short: as §3
[20] = test system: Cryptococcus neoformans; test: Antifungal activity against […] at 1 to 1500 ug/ml after 96 hrs by disc diffusion method; type: functional, organism-based; in short: as §3
[21] = test system: Aspergillus niger; test: Antifungal activity against Aspergillus niger after 96 hrs; type: functional
In short: (§4)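 Clinical isolates grown on Sabouraud dextrose agar at 28 °C. MIC was set by broth dilution in Sabouraud dextrose broth (0.1 ml of 2 × 10^5 spores/ml, 1–1500 µg/ml) or by agar dilution (2 × 10^5 spores/spot), with an antibiotic control, at 28 °C for 96 h. The lowest concentration with no visible growth was taken.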

[22] = test system: Candida albicans; test: Antifungal activity against Candida albicans after 96 hrs; type: functional; in short: as §4
[23] = test system: Candida tropicalis; test: Antifungal activity against Candida tropicalis after 96 hrs; type: functional; in short: as §4
[24] = test system: Escherichia coli; test: Antibacterial activity against Escherichia coli ATCC 25938; type: functional
In short: (§5)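 MIC by broth and agar dilution. Broth: 0.1 ml suspension (2 × 10^6 cfu/ml) in Mueller-Hinton broth with test drug at 1–1000 µg/ml, 37 °C overnight. Agar: serial drug dilutions in Mueller-Hinton agar, spot-inoculated with 2 × 10^6 cfu/spot, 37 °C for 24 h. MIC was the lowest concentration with no visible growth. Antibiotic controls were included.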

[25] = test system: Klebsiella pneumoniae; test: Antibacterial activity against Klebsiella pneumoniae isolate J/1/4; type: functional; in short: as §5
[26] = test system: Staphylococcus aureus; test: Antibacterial activity against Staphylococcus aureus ATCC 25923; type: functional; in short: as §5
[27] = test system: Pseudomonas aeruginosa; test: Antibacterial activity against Pseudomonas aeruginosa ATCC 27853; type: functional; in short: as §5
[28] = test system: Vibrio cholerae; test: Antibacterial activity against Vibrio cholerae isolate 7201; type: functional
[29] = test system: Bacillus subtilis; test: Antibacterial activity against Bacillus subtilis UC564; type: functional; in short: as §5
[30] = test system: Shigella dysenteriae; test: Antibacterial activity against Shigella dysenteriae isolate 3; type: functional
[31] = test system: Enterococcus faecalis; test: Antibacterial activity against Streptococcus faecalis isolate 29212; type: functional; in short: as §5
[32] = test system: Shigella flexneri; test: Antibacterial activity against Shigella flexneri DN13; type: functional; in short: as §5
[33] = test system: Salmonella typhi; test: Antibacterial activity against Salmonella typhi DIRW; type: functional, Salmonella enterica subsp. enterica serovar Typhi; conditions: Salmonella enterica
[34] = test system: Vibrio parahaemolyticus; test: Antibacterial activity against Vibrio parahaemolyticus isolate 72016; type: functional; in short: as §5
[35] = test system: Micrococcus luteus; test: Antibacterial activity against Micrococcus luteus AGD1; type: functional; in short: as §5
[36] = test system: Salmonella typhimurium; test: Antibacterial activity against Salmonella Typhimurium isolate 11; type: functional, Salmonella enterica subsp. enterica serovar Typhimurium; conditions: Salmonella enterica; in short: as §5
[37] = test system: Cryptococcus neoformans; test: Antifungal activity against […] after 96 hrs; type: functional; in short: as §4

SMILES: O=C(c1ccccc1)c1c(-c2ccccc2)cc2c3ccccc3ccn12
- Activity [1]: Dose-dependent effect
- Activity [2]: Dose-dependent effect
- diameter of the inhibition zone (DIZ) [3]: 10 mm
- diameter of the inhibition zone (DIZ) [4]: 10.5 mm
- diameter of the inhibition zone (DIZ) [5]: 8.5 mm
- diameter of the inhibition zone (DIZ) [6]: 8.1 mm
- diameter of the inhibition zone (DIZ) [7]: 9 mm
- diameter of the inhibition zone (DIZ) [8]: 9 mm
- diameter of the inhibition zone (DIZ) [9]: 10.2 mm
- diameter of the inhibition zone (DIZ) [10]: 8 mm
- diameter of the inhibition zone (DIZ) [11]: inactive
- diameter of the inhibition zone (DIZ) [12]: inactive
- diameter of the inhibition zone (DIZ) [13]: inactive
- diameter of the inhibition zone (DIZ) [14]: inactive
- diameter of the inhibition zone (DIZ) [15]: inactive
- diameter of the inhibition zone (DIZ) [16]: inactive
- diameter of the inhibition zone (DIZ) [17]: 12 mm
- diameter of the inhibition zone (DIZ) [18]: 30 mm
- diameter of the inhibition zone (DIZ) [19]: 10 mm
- diameter of the inhibition zone (DIZ) [20]: inactive
- MIC [21]: 500 µg/mL (≈ 1440 µM)
- MIC [22]: 500 µg/mL (≈ 1440 µM)
- MIC [23]: 1000 µg/mL (≈ 2880 µM)
- MIC [24]: 32 µg/mL (≈ 92.1 µM)
- MIC [25]: 64 µg/mL (≈ 184 µM)
- MIC [26]: 128 µg/mL (≈ 368 µM)
- MIC [27]: 128 µg/mL (≈ 368 µM)
- MIC [28]: 64 µg/mL (≈ 184 µM)
- MIC [29]: 32 µg/mL (≈ 92.1 µM)
- MIC [30]: 128 µg/mL (≈ 368 µM)
- MIC [31]: 500 µg/mL (≈ 1440 µM)
- MIC [32]: 500 µg/mL (≈ 1440 µM)
- MIC [33]: > 500 µg/mL
- MIC [34]: 500 µg/mL (≈ 1440 µM)
- MIC [35]: 500 µg/mL (≈ 1440 µM)
- MIC [36]: > 500 µg/mL

SMILES: OC(Cn1cncn1)(Cn1cncn1)c1ccc(F)cc1F [FLUCONAZOLE]
- MIC [37]: 8 µg/mL (≈ 26.1 µM)
- MIC [21]: 10 µg/mL (≈ 32.7 µM)
- MIC [22]: 4 µg/mL (≈ 13.1 µM)
- MIC [23]: 8 µg/mL (≈ 26.1 µM)
